Assay [1] relates to Bacillus subtilis. Description: Antimicrobial activity against Bacillus subtilis ATCC 23857 after 18 to 24 hrs by alamar blue assay. The class given is functional. The gist of the method: (§1)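 Broth microdilution per NCCLS in Mueller-Hinton broth, 8-point twofold dilutions, 384-well format. Exponential-phase cells at 5 × 10^5 cells/ml incubated with compound 18–24 h at 37 °C, then 20% Alamar blue added and fluorescence read. MIC90 taken as the lowest concentration preventing at least 90% bacterial growth.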

The subject of assay [2] is Staphylococcus aureus. The assay can be described thus: Antimicrobial activity against oxacillin- and methicillin-resistant Staphylococcus aureus isolate Sa-OXA-R2 after 18 to 24 hrs by alamar blue assay. The class given is functional. Summed up: (§2)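 Broth microdilution per NCCLS standard, Mueller-Hinton broth, 8-point twofold dilutions; exponentially growing cells at 5 10^5 cells/ml with compound, 18–24 h at 37 C; 20% Alamar blue added, fluorescence read; MIC90 taken as lowest concentration preventing at least 90% growth.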

In assay [3] the test system is Staphylococcus aureus. The assay can be described thus: Antimicrobial activity against methicillin-resistant Staphylococcus aureus ATCC 33592 after 18 to 24 hrs by alamar blue assay. It is filed as functional. As to conditions: Staphylococcus aureus, ATCC 33592; read-out: MIC. The gist of the method: as §2
Assay [4] deals with Serratia marcescens. The assay can be described thus: Antimicrobial activity against Serratia marcescens ATCC 14756 after 18 to 24 hrs by alamar blue assay. It is filed as functional. As to conditions: Serratia marcescens, ATCC 14756; read-out: MIC. Summed up:
as §1

Assay [5] deals with Staphylococcus aureus. The assay can be described thus: Antimicrobial activity against Staphylococcus aureus ATCC 29213 after 18 to 24 hrs by alamar blue assay.
Assay [6] has as its system Mycolicibacterium smegmatis. The assay can be described thus: Antimicrobial activity against Mycobacterium smegmatis BCRC 11565 after 18 to 24 hrs by alamar blue assay. It is filed as functional. Conditions: Mycolicibacterium smegmatis, BCRC 11565; read-out: MIC. The gist of the method: as §1
Assay [7] relates to Staphylococcus aureus. Description: Antimicrobial activity against methicillin-resistant Staphylococcus aureus isolate NTUH4722 after 18 to 24 hrs by alamar blue assay. The class given is functional. Summed up: as §2
In assay [8] the test system is Pseudomonas aeruginosa. The assay can be described thus: Antimicrobial activity against Pseudomonas aeruginosa ATCC 25619 after 18 to 24 hrs by alamar blue assay. As to conditions: Pseudomonas aeruginosa, ATCC 25619; read-out: MIC. The class given is functional. Summed up:
as §1

In assay [9] the test system is Escherichia coli. The assay can be described thus: Antimicrobial activity against Escherichia coli ATCC […] after 18 to 24 hrs by alamar blue assay. It is filed as functional. As to conditions: Escherichia coli; read-out: MIC. The gist of the method:
as §1

The test system of assay [10] is Stenotrophomonas maltophilia. Description: Antimicrobial activity against Stenotrophomonas maltophilia ATCC 13637 after 18 to 24 hrs by alamar blue assay. As to conditions: Stenotrophomonas maltophilia, ATCC 13637; read-out: MIC. The class given is functional. Summed up: as §1
Assay [11] deals with Acinetobacter baumannii. The assay can be described thus: Antimicrobial activity against Acinetobacter baumannii ATCC 49139 after 18 to 24 hrs by alamar blue assay. The class given is functional. As to conditions: Acinetobacter baumannii, ATCC 49139; read-out: MIC. The gist of the method:
as §1

Values after ≈ are worked out from the molar mass of the structure shown.

`O=C(Nc1nnc(-c2ccc(F)cc2)o1)c1cccc(C(F)(F)F)c1`: the MIC in assay [1] is 0.5 µg/mL (≈ 1.42 µM); in assay [2] it was 4 µg/mL (≈ 11.4 µM); in assay [3], 0.5 µg/mL (≈ 1.42 µM); in assay [4], greater than 256 µg/mL; in assay [5] it was 0.5 µg/mL (≈ 1.42 µM); in assay [6], 0.5 µg/mL (≈ 1.42 µM). Moreover, the MIC in assay [7] was 1 µg/mL (≈ 2.85 µM); in assay [8], greater than 256 µg/mL; in [9], greater than 256 µg/mL; in assay [10], greater than 256 µg/mL; in [11] it was greater than 256 µg/mL.

On to `O=C(Nc1nnc(-c2ccc(Br)cc2)o1)c1cccc(F)c1`, for which the MIC in assay [1] was 0.5 µg/mL (≈ 1.38 µM); in assay [2], 0.5 µg/mL (≈ 1.38 µM); in assay [3] it was 0.5 µg/mL (≈ 1.38 µM); in [4], greater than 256 µg/mL; in assay [5], 2 µg/mL (≈ 5.52 µM); in [6], 0.5 µg/mL (≈ 1.38 µM). Further, the MIC in assay [7] was 0.5 µg/mL (≈ 1.38 µM); in assay [8], greater than 256 µg/mL; in assay [9], greater than 256 µg/mL; in assay [10], greater than 256 µg/mL; in assay [11] it was greater than 256 µg/mL.

Turning to `Cc1c(CC(=O)N[C@@H](CCCNC(N)=O)C(=O)O)c(=O)oc2c(C)c3occ(-c4ccc(Cl)cc4)c3cc12`, the MIC in assay [1] was greater than 64 µg/mL; in assay [2], 2.5 µg/mL (≈ 4.63 µM); in [3] it was 2.5 µg/mL (≈ 4.63 µM); in [4] it was greater than 256 µg/mL; in assay [5], 1.25 µg/mL (≈ 2.31 µM); in assay [6], 1 µg/mL (≈ 1.85 µM). For the same compound, the MIC in assay [7] is 2.5 µg/mL (≈ 4.63 µM); in assay [8], greater than 256 µg/mL; in assay [9] it was greater than 256 µg/mL; in assay [10], greater than 256 µg/mL; in [11], greater than 256 µg/mL.

In the case of `CCN1C(=O)/C(=C/c2ccc([N+](=O)[O-])o2)SC1=S`, the MIC in [1] is less than 0.03 µg/mL; in [2], 0.25 µg/mL (≈ 0.879 µM); in [3] it was 0.5 µg/mL (≈ 1.76 µM); in assay [4] it was greater than 256 µg/mL; in [5], 0.5 µg/mL (≈ 1.76 µM); in assay [6], 1 µg/mL (≈ 3.52 µM). For the same compound, the MIC in assay [7] is 0.125 µg/mL (≈ 0.44 µM); in [8], 2 µg/mL (≈ 7.03 µM); in [9] it was 16 µg/mL (≈ 56.3 µM); in assay [10] it was greater than 256 µg/mL; in assay [11], greater than 256 µg/mL.

With `O=C1c2cc([N+](=O)[O-])cc3cc([N+](=O)[O-])cc(c23)C(=O)N1c1ccc(O)cc1`, the MIC in assay [1] is 4 µg/mL (≈ 10.5 µM); in assay [2], 0.3 µg/mL (≈ 0.791 µM); in [3], 2.5 µg/mL (≈ 6.59 µM); in [4] it was greater than 256 µg/mL; in assay [5] it was 2.5 µg/mL (≈ 6.59 µM); in assay [6], 4 µg/mL (≈ 10.5 µM). Also, the MIC in assay [7] was 2.5 µg/mL (≈ 6.59 µM); in assay [8], greater than 256 µg/mL; in assay [9], greater than 256 µg/mL; in assay [10], greater than 256 µg/mL; in assay [11] it was greater than 256 µg/mL.

Turning to `CCCc1cc(O)nc(N2NC(C)=CC2NC(=O)c2cccs2)n1` (configuration not stated), the MIC in [1] was 0.25 µg/mL (≈ 0.724 µM); in assay [2], 1 µg/mL (≈ 2.89 µM); in [3], 1 µg/mL (≈ 2.89 µM); in [4] it was greater than 256 µg/mL; in [5], 1 µg/mL (≈ 2.89 µM); in assay [6], 0.25 µg/mL (≈ 0.724 µM). Further, the MIC is 1 µg/mL (≈ 2.89 µM) in assay [7]; greater than 256 µg/mL in assay [8]; greater than 256 µg/mL in [9]; greater than 256 µg/mL in [10]; greater than 256 µg/mL in assay [11].

Consider `Cc1c(CC(=O)N2CCC(C(=O)O)CC2)c(=O)oc2c(C)c3occ(-c4ccc(Cl)cc4)c3cc12`, for which the minimum inhibitory concentration (MIC) in assay [1] was greater than 64 µg/mL; in assay [2], 2.5 µg/mL (≈ 5.06 µM); in assay [3] it was 1.25 µg/mL (≈ 2.53 µM); in assay [4] it was greater than 256 µg/mL; in assay [5], 2.5 µg/mL (≈ 5.06 µM); in assay [6], 1 µg/mL (≈ 2.02 µM). Besides, the minimum inhibitory concentration (MIC) in [7] is 2.5 µg/mL (≈ 5.06 µM); in assay [8] it was greater than 256 µg/mL; in [9] it was greater than 256 µg/mL; in [10], greater than 256 µg/mL; in [11], greater than 256 µg/mL.

(Values after ChEMBL document CHEMBL1629439, “High-throughput identification of antibacterials against methicillin-resistant Staphylococcus aureus (MRSA) and the transglycosylase” (Bioorg Med Chem, 2010).)
